Only some compounds are listed: those with a hit (about 3.8% of all), similar ones and a draw of the others.
OX1R antag-1: blocks the human orexin 1 receptor; inhibition, % at 6.6 µM; AID 485270; OX1R-expressing cells, FRET antagonist read-out; 330,000 compounds, 1.8% hits; O43613; in the data active means inhibition mostly above about 38%, no sharp cut-off; inactive means mostly below about 40%;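 further: 0% = agonist challenge alone and 100% = reference antagonist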
Target sequence (O43613 whole entry, looked up): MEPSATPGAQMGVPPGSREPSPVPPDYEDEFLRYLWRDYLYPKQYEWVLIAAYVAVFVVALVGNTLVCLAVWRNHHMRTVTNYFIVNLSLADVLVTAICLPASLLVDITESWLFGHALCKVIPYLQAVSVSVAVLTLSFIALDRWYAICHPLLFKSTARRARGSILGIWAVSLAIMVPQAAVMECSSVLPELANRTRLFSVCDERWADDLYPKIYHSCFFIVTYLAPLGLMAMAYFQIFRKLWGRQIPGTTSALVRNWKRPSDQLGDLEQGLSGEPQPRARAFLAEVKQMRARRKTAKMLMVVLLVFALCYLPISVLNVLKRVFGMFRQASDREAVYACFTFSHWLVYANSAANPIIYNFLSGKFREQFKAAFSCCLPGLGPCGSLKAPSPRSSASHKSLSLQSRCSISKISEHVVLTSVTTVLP
GPR7 antagonist: antagonists of human GPR7 (neuropeptides B/W receptor 1). P48145. GPR7-expressing cells, fluorescence antagonist assay. inhibition, % at 4.4 µM. 290,000 compounds, 1.1% hits; in the data active means inhibition above about 16%, passing the limit was not always enough;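 further: cells stimulated with the agonist NPW; 0% = agonist with vehicle and 100% = vehicle without agonist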
OX1R antag-2: human HCRTR1 antagonism. O43613. CHO/OX1R cells, Fluo-8 calcium fluorescence, orexin A. inhibition, % at 5 µM. 330,000 compounds, 0.43% hits. AID 434989;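 active means inhibition above its plate's threshold, mean inhibition of all tested compounds on the plate plus 3 SD, cut at about 37% in these data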;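 further: 0% = orexin A challenge wells and 100% = SB-334867-A antagonist wells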
CHO parental Ca: counter-screen: ATP calcium response change in parental CHO cells | parental CHO-K1, ATP-induced calcium, Fluo-8 fluorescence | inhibition, % at 5.6 µM | 330,000 compounds, 0.63% hits | AID 463079;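 active means inhibition above that plate's mean sample inhibition plus 3 SD, cut at about 26% in these data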;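 further: 0% = ATP-challenged DMSO wells and 100% = DMSO wells without ATP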
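Measured by: calcium-sensitive Fluo-8 fluorescence / Test system: CHO parental line / Controls: ATP-challenged DMSO wells low, unchallenged DMSO wells high / Measure: % inhibition / Compound: single nominal dose of 5.6 µM per compound / Replicates: single well per compound, no replicates / Reagent: ATP as calcium-mobilizing challenge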
MPTP block: inhibitors of mitochondrial permeability transition pore. isolated mouse mitochondria, Ca2+ swelling absorbance, 30 min. inhibition, % at 10 µM. 360,000 compounds, 1.4% hits;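 active means inhibition of 50% or more, scaled per plate between neutral and stimulator controls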;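 further: 0% = DMSO wells given calcium and 100% = 1 mM EGTA wells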
Rh123 counter: membrane potential counter-screen of mitochondrial pore inhibitors. inhibition, % at 10 µM. isolated mitochondria, Rhodamine 123 fluorescence. 5,000 compounds, 78% hits. shares compounds with MPTP block; in the data active means inhibition above about 22%;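 further: 0% = DMSO vehicle and 100% = positive control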
MPTP abs DR: dose response confirmation of mitochondrial permeability transition pore inhibitors; shares compounds with MPTP block; isolated mitochondria swelling, absorbance; IC50, µM; 780 compounds, 58% hits; AID 651561; in the data active means IC50 below about 20 µM
MPTP cs DR: counter-screen for mitochondrial permeability transition pore inhibitors, dose response. IC50, µM. isolated mitochondria counterscreen, fluorescence read-out. shares compounds with MPTP block. AID 651564. 780 compounds, 49% hits; in the data active means IC50 below about 80 µM
The depositor's hits bear a star; i = inactive; / = not tested or not shown; + = active, no number.

SMILES	OX1R antag-1	GPR7 antagonist	OX1R antag-2	CHO parental Ca	MPTP block	Rh123 counter	others
Cn1nc(C(F)(F)F)c2cc(C(=O)Nc3ccc(C(F)(F)F)cc3)sc21	9.1	6.5	-17.7	-17.4	91.2*	75.4*
OC(COc1ccc(CNCCc2ccc(C(F)(F)F)cc2)cc1)CN1CCCCC1 (configuration not stated)	12.1	6.6	-22.3	-14.3	66.8*	-11.0
COC(=O)c1ccccc1NC(=O)CSc1nnnn1CC(=O)O	5.2	-4.1	0.8	-2.9	-0.4	/
C/C(=N\NC(=O)C(=O)Nc1ccc(C)c(Cl)c1)c1ccncc1	14.6	-8.7	-9.2	-5.7	55.4*	8.3	MPTP abs DR=1.53*;MPTP cs DR=<2.5*
COc1ccc(C2CC(=O)C(C=NCCN3CCN(C(C)=O)CC3)=C(O)C2)cc1 (configuration not stated)	7.6	-7.8	3.1	-5.6	0.3	/
CCCCNc1c(-c2cccc(-c3ccc(OC)cc3)c2)nc2cc(C)ccn12	28.7	/	39.3	65.3*	62.7*	101.8*
N#C/C(=C(/O)c1ccc(-c2cccc([N+](=O)[O-])c2)o1)c1nc2ccccc2s1	/	3.3	/	/	97.9*	68.6*
CC(C)(C=O)C1=CC(=O)c2ccccc2C1=O	29.1	-1.2	22.2	10.7	99.7*	0.9
CCCCC#Cc1ccc(C(=O)NNC(=O)Nc2cc(Cl)cc(Cl)c2)o1	6.2	-8.6	-3.5	1.1	78.9*	76.8*
CC1=NNC(=O)c2ccccc2O1	-1.6	-1.1	-3.5	-4.6	-2.0	/
CCSc1nc2c(c(=O)[nH]1)C(c1cccnc1)C(C(=O)OC)=C(C)N2 (configuration not stated)	26.0	9.1	-21.7	-10.6	-1.7	/
CCCCCn1c(N)c(-c2nc3ccccc3o2)c2c([N+](=O)[O-])nn(C)c(=O)c21	3.4	-9.4	-7.9	3.6	1.5	/
CC1CCCN(C(=O)COC(=O)c2cccc(NS(=O)(=O)c3ccccc3)c2)C1 (configuration not stated)	18.6	/	-17.5	-14.7	-2.1	/
Cc1cccc(C)c1NC(=O)C[N+](C)(C)CC(O)COc1cccc2ccccc12 (configuration not stated)	17.1	0.9	-10.5	9.0	81.1*	-20.4	MPTP abs DR=3.27*;MPTP cs DR=50.5*
Fc1ccc(Nc2nc(NCc3ccco3)c3ccccc3n2)cc1	3.9	2.8	16.9	9.2	85.7*	81.8*
COc1ccccc1NS(=O)(=O)c1cccc(C(=O)NC2CCN(Cc3ccccc3)CC2)c1	28.9	/	-13.4	12.1	80.5*	87.0*
Cc1cc(CN2CCCC(C(=O)Nc3cccc(-n4cccn4)c3)C2)cc(C)c1O (configuration not stated)	5.1	9.8	-3.6	-16.5	70.4*	85.2*
O=[N+]([O-])c1cc(CS(=O)(=O)Oc2ccc(Cl)cc2)c(O)c([N+](=O)[O-])c1	34.8	/	-4.8	-7.3	74.4*	59.5*
CC(C)(C)c1ccc(OCc2ccc(C(=O)N/N=C/c3ccc(O)c(O)c3)cc2)cc1	10.6	-6.1	-10.4	3.6	85.2*	-3.7
S=C(NCc1ccccc1)NCc1cccc(CNC(=S)NCc2ccccc2)c1	10.7	13.4	11.6	19.9	83.6*	77.8*
CCOc1ccc2c(c1)C(=O)C(=O)N2CC1COc2ccccc2O1 (configuration not stated)	-7.6	25.5	-7.5	-7.3	0.4	/
CC(C)NC(=O)c1cc(C2CCCCN2S(=O)(=O)c2ccc(F)cc2F)on1 (configuration not stated)	/	/	/	/	-0.8	/
CCn1c(N2CCN(S(=O)(=O)c3ccc(OC)cc3)CC2)nc2ccccc21	6.6	-4.8	-2.6	4.5	2.4	/
CCCC[C@@H](CNC)NC[C@H](NCCCCC1CCCCC1)C(C)C	8.7	13.1	-26.9	-11.6	90.5*	-22.6	MPTP abs DR=6.76*;MPTP cs DR=>80
Cn1nc(C(C)(C)C)c([N+](=O)[O-])c1C(=O)Nc1ccc(Br)cc1	16.7	-16.7	-12.2	-1.3	80.5*	93.2*
SMILES	OX1R antag-1	GPR7 antagonist	OX1R antag-2	CHO parental Ca	MPTP block	Rh123 counter	others
Cc1nc2ccccc2n1CCOc1ccccc1	24.6	1.3	-0.1	-4.0	1.1	/
COc1cccc(C(=O)O/N=C(\N)CS(=O)(=O)c2ccccc2)c1	29.0	-12.7	-19.4	-1.9	-0.5	/
Cc1csc2c(N3CCN(C(=O)c4ccc(C(C)(C)C)cc4)CC3)ncnc12	17.9	-7.1	27.4	36.9*	96.1*	82.7*
CN(C)S(=O)(=O)c1cccc(NC(=S)Nc2cc(Cl)cc(Cl)c2)c1	14.1	-11.2	-11.3	-6.1	88.5*	93.5*
O=C(NCCN1CCOCC1)c1cc(Sc2ccc(F)cc2F)nc2ccccc12	31.8	-17.9	-24.3	-21.0	0.3	/
Cc1ccccc1C(=O)N=c1ccn(-c2nc3ccccc3nc2NS(=O)(=O)c2ccccc2)cc1	0.2	-6.6	-12.2	-1.8	-0.9	/
CCc1cccc(CC)c1NC(=O)COC(=O)c1ccc2c(c1)S(=O)(=O)c1ccccc1C2=O	32.9	-15.2	-18.8	-11.8	-3.2	/
CCNc1nc(NC(C)(C)C)nc(Oc2ccc(=O)n(-c3ccccc3)n2)n1	14.3	-14.7	-8.2	-14.9	1.2	/
Cc1ccc(CSCc2nc3ccccc3[nH]2)cc1	/	-14.6	/	/	-2.7	/
O=C(NNS(=O)(=O)c1ccc(F)cc1F)C1Cc2c(ccc3ccccc23)O1 (configuration not stated)	26.5	-12.9	50.7*	42.0*	73.0*	51.9*
S=C(NCc1cccs1)Nc1ccc(Br)cc1Cl	19.7	13.7	-4.2	-9.3	75.2*	79.0*
CCOC(=O)C(C(C)C)C(N)Cc1ccc(F)cc1 (configuration not stated)	23.1	-4.5	-35.5	-17.9	-0.1	/
Cc1ccc2[nH]c3c(NCc4ccccc4)ncnc3c2c1	/	33.0	/	/	/	/
Fc1ccc(Nc2nnc(C(F)(F)F)s2)cc1Cl	55.8*	2.8	22.5	40.1*	75.3*	86.0*
COc1ccc(Cl)c2sc(N(CCN(C)C)C(=O)c3ccc4c(c3)OCCO4)nc12	6.8	/	3.0	-12.5	73.8*	-12.8	MPTP abs DR=i;MPTP cs DR=50.1*
COc1ccc(C=NNc2ccc([N+](=O)[O-])cc2S(=O)(=O)Nc2ccccc2C(=O)O)cc1OC	10.1	/	-14.9	-11.5	59.7*	36.7*
CN(c1ccccc1)S(=O)(=O)c1cccc(C(=O)NC2CCCCC2)c1	11.7	/	-28.5	-29.9	-0.5	/
COc1cccc2c1OCC(C(=O)Nc1nccs1)=C2	12.5	0.7	-16.6	-5.9	4.3	/
CCCn1cc(S(=O)(=O)c2ccc(OC)cc2)c(=O)c2cc(OC)ccc21	30.5	-16.3	-17.9	-3.2	-1.3	/
c1ccc(CNc2nc(NCCOc3ccccc3)c3sccc3n2)cc1	/	/	/	/	15.3	/
CC(=O)Nc1ccc(NC(=O)C(Cc2ccccc2)NC(=O)C2CCC(C)CC2)cc1 (configuration not stated)	17.7	4.3	-8.8	-16.0	14.8	/
